Assay results from different studies.
Compare with care: the assays were run in different laboratories.
Effect on: metabolic stability
Medium: liver microsomes

| SMILES | species | tested at | pH | microsomal CLint [µL/min/mg] |
| --- | --- | --- | --- | --- |
| CCN(CC)CCNC(=O)c1c(C)[nH]c(/C=C2\C(=O)Nc3ccc(F)cc32)c1C | mouse | 1 µM | pH 7.4 | 54 |
| N#CC1CCCN(c2nc(-c3ccccn3)nc3ccccc23)C1 (stereo not shown) | mouse |  |  | 93 |
| Clc1ccc(COc2cncc(-c3cnn(C4CCNCC4)c3)c2)c(Cl)c1 | mouse |  |  | 28.9 |
| CCOc1ccc2ccc(=O)oc2c1 | mouse | 1 µM | pH 7.4 | 522 |
| c1ccc(C2CCN(c3nc(-c4ccco4)nc4ccccc34)C2)nc1 (stereo not shown) | mouse |  |  | 539 |
| Cc1cc(Nc2ccc(S(F)(F)(F)(F)F)cc2)n2nc(C(F)(F)F)nc2n1 | mouse | 1 µM | pH 7.4 | < 10 |
| O=C(C1CCCCC1)N1CC(=O)N2CCc3ccccc3[C@@H]2C1 | mouse | 0.1 µM | pH 7.4 | > 1000 |
| CCOC(=O)c1c(-c2cccc(Cl)c2)[nH]c2cc(OC)ccc2c1=O | female CD-1 mouse | 19.8 µM | pH 7.4 | > 15 |
| O=C(Nc1ccnc(C(F)(F)F)c1)Nc1cccc2c1OC(F)(F)O2 | mouse |  |  | 92 |
| CCOC(=O)c1c(-c2cccc(Oc3ccccc3)c2)[nH]c2cc(OC)c(F)cc2c1=O | female CD-1 mouse | 19.8 µM | pH 7.4 | > 15 |
| c1ccc(-c2nc(NCc3cccnc3)c3ccccc3n2)nc1 | mouse |  |  | 64 |
| Cc1cc(NC(=O)Nc2ccc3c(c2)OC(F)(F)O3)cc(C(F)(F)F)n1 | mouse |  |  | 36 |
| FC(F)(F)c1ccccc1-c1nc(N2CCC(c3ccccn3)C2)c2ccccc2n1 (stereo not shown) | mouse |  |  | 688 |
| CCCOc1cccc(-c2[nH]c3cc(OC)ccc3c(=O)c2C(=O)OCC)c1 | female CD-1 mouse | 19.8 µM | pH 7.4 | > 15 |
| Cc1cc(Nc2ccc(S(F)(F)(F)(F)F)cc2)n2ccnc2n1 | mouse |  |  | 30 |
| Cc1cc(Nc2ccc(S(F)(F)(F)(F)F)cc2)n2nc(C(C)(F)F)nc2n1 | mouse | 1 µM | pH 7.4 | < 10 |
| CCOC(=O)C1=C(C)N/C(=C/c2cc(C)n(Cc3ccc(C(F)(F)F)cc3)c2C)C1=O | mouse | 1 µM |  | 103 |
| COc1ccc(Nc2nc(-c3ccccn3)nc3ccccc23)cc1 | mouse |  |  | 158 |
| CCC(F)(F)c1nc2nc(C)cc(Nc3ccc(C(F)(F)F)cc3)n2n1 | mouse | 1 µM | pH 7.4 | < 10 |
